Source: PubChem
FN deposit inh – fibronectin deposition inhibition; AID 743247; AH1F fibroblasts, Alexa488-fibronectin deposition fluorescence, overnight; inhibition, % at 12.6 µM; actives 0.086% (n = 350,000);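 active = mean inhibition across replicates of 30% or more, regardless of how many single replicates reach that level; inconclusive = mean under 30% yet at least half of replicates reach 30%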;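 also: positive control wells lacked labelled fibronectin entirely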
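Material – AH1F fibroblast monolayer, labelled fibronectin deposition · Reagent – labelled fibronectin 24 nM · Timing – 1 h adhesion, overnight exposure · Measured by – fluorescence at 485 nm excitation, 525 nm emission · Read-out – inhibition of fibronectin deposition signal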
SR-BI DiI-HDL act – enhances SR-BI lipid uptake from DiI-HDL; CHO ldlA[mSR-BI] cells, DiI-HDL uptake fluorescence, 3 h; 100 = double the neutral-control signal; activation, % at 12.5 µM; actives 0.096% (n = 320,000);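 active = mean replicate activation of at least 60% and every replicate at or above 60%; inconclusive = mean or all-replicate condition met, but not both; inactive = mean below 60% and not all replicates reaching 60%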;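 also: 0% = median plate neutral-control signal and 100% = twice that signal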
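material = CHO ldlA[mSR-BI] cells | medium = Ham's F12 with 0.5% BSA, HEPES 25 mM, pH 7.4 | reagent = fluorescent DiI-HDL, 10 µg/mL final | compound dosing = single-point compound dose | incubation = 3 h, 37 °C | measured by = bottom-read fluorescence, 550/595 nm | measure = HDL uptake via cellular fluorescence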
SR-BI DiI inh – mouse SR-BI HDL lipid transfer inhibition; Q61009; ldlA[mSR-BI] CHO cells, DiI-HDL uptake fluorescence, 3 h; inhibition, % at 12.5 µM; actives 0.96% (n = 320,000);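 active = mean replicate inhibition of at least 70% and a set share of replicates each scoring 70 or more; inconclusive = meets just one of the two criteria; inactive = fails both criteria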;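 also: 0% = median of neutral control wells and 100% = median of positive control wells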
Target sequence (Q61009 whole entry, looked up): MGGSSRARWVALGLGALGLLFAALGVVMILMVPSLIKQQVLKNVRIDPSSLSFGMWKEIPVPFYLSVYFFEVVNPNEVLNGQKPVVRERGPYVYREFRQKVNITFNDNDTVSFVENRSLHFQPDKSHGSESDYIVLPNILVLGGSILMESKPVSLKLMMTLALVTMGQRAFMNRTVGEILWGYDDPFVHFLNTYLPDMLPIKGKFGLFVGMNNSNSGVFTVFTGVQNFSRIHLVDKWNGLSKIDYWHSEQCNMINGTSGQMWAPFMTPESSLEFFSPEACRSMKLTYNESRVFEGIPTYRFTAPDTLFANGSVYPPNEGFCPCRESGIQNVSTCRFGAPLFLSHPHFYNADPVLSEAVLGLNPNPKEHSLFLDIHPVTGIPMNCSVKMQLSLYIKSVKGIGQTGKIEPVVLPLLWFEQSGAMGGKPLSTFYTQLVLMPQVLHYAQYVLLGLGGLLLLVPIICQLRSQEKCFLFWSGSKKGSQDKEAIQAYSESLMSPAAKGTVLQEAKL
CaV13 FRET inh – Primary screen for inhibitors of IQ motif and Ca2+-dependent inactivation inhibitor domain binding in CACNA1D, Förster resonance energy transfer in living cells, …. HEK cells, CFP/YFP FRET ICDI-IQ, plate reader, 10 min; percent FRET-ratio fall versus neutral wells. AID 743397. inhibition, % at 12.3 µM. actives 0.098% (n = 340,000);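 active = mean replicate inhibition of at least 30% and at least 1% of replicates passing that level; inconclusive = only one of the two criteria is met; inactive = neither criterion is met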;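 also: 0% = median of the neutral control wells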
Efflux pump mplx – blocks antifungal efflux pumps in multiplex yeast assay. S. cerevisiae Candida pump triplex, Nile Red efflux. inhibition, % at 10 µM. actives 0.44% (n = 330,000);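 active = plate passing quality check with inhibition over a set limit, or well fluorescence over plate mean plus 4 SD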;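 also: Nile Red retained in pooled yeast measured as flow cytometry median fluorescence; 0% = buffer negative control and 100% = Enniatin B positive control; higher means more Nile Red kept so more efflux inhibition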
DiI quench – DiI fluorescence quenching in cell-free counter-screen; shares compounds with SR-BI DiI inh; actives 20% (n = 470); cell-free DiI-HDL fluorescence quenching, 30 min; AID 540326; AC50, µM (series often up to 35 µM), without a hit: at the highest dose activity change, negative = quenching;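 active = quenching, a falling signal, with AC50 below a set limit tied to the top valid dose, actives reach about 32 µM in these data; inconclusive = no clear call, values can overlap the other calls; inactive = rising signal, and the rest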
* hit, by the source's call; u = inconclusive; x = no result given. A selection: hits, their analogues and other compounds. The true share with any hit is near 1.2%.

SMILES	FN deposit inh	SR-BI DiI-HDL act	SR-BI DiI inh	CaV13 FRET inh	Efflux pump mplx	DiI quench
CCCC(=O)N1CCc2cc(-c3nc(N)sc3C)ccc21	-10	-75	75*	-6	0	-9%
CC(C)c1c(C(=O)N/N=C/c2ccoc2)nnn1-c1nonc1N	-4	5	-5	-2	0	x
COc1ccc(COC(=O)c2ccc(Br)c(S(=O)(=O)N3CCOCC3)c2)cc1F	-9	-74	74*	-6	0	2%
CC(=O)Nc1ccc2c(c1)C(=O)N(C)[C@@H]1CC[C@@H](CC(=O)NCCCN3CCOCC3)O[C@H]1CO2	-9	x	x	x	x	x
COc1ccc(/C=N/c2c(-c3ccc(OC)cc3)nc3n2CCS3)cc1	x	-70	70	-7	0	x
COC(=O)c1cc2c(ccn2-c2ccc(F)cc2)n1Cc1ccc(C#N)cc1	0	-78	78*	-5	-1	2%
CCC(C)(C)NC(=O)C(c1ccc(C)cc1)N(Cc1cccs1)C(=O)c1ccc2c(c1)OCCO2 (configuration not stated)	x	-77	77*	x	0	6%
Cc1cc(C)c2c(c1)NC(c1cc3c(cc1Br)OCO3)C1CC=CC21 (configuration not stated)	x	-70	u	-6	0	-14%
O=C(CN(C(=O)Cn1nnc(-c2ccc(F)cc2)n1)C1CCCC1)NC1CCCC1	0	-94	94*	-4	0	-2%
Cc1cc(C)nc(Nc2n[nH]c(-c3ccc(C(C)(C)C)cc3)n2)n1	-9	-108	108*	15	0	11µM*
COc1cc(NC(=O)C2CC(c3c(F)cccc3Cl)=NO2)c(OC)cc1Cl (configuration not stated)	1	-82	82*	-4	0	0%
O=C(C[C@H]1C[C@H]2c3cc(NS(=O)(=O)c4ccc(F)cc4)ccc3O[C@H]2[C@H](CO)O1)NCc1ccc(-c2ccccc2)cc1	4	x	x	x	x	x
CCCNC(=O)N1C[C@H](C)[C@H](OC)CN(C)C(=O)c2cc(NC(=O)C3CCC3)ccc2OC[C@H]1C	-1	x	x	x	x	x
O=C(Nc1ccccc1)NC1CC2CCC(C1)N2Cc1nnnn1Cc1ccc2c(c1)OCO2 (configuration not stated)	10	-71	u	x	0	1%
CN1CCc2ccc(NC(=O)c3ccc(C(F)(F)F)cc3)cc2C1	5	-82	82*	-5	0	2%
CN(C(=O)COC(=O)CCc1c[nH]c2ccccc12)c1ccccc1	2	25	-25	-6	0	-5%
CC(=O)c1c(C)[nH]c(C(=O)Nc2ccc(C)c(S(=O)(=O)Nc3ccc(C)cc3C)c2)c1C	-3	-83	83*	11	0	11%
CCOC(=O)C(C)(C)Sc1nc2c(cnn2-c2ccc(F)cc2)c(=O)[nH]1	-6	-77	77*	-7	0	-6%
CN(C(=O)c1cc(-n2cnnc2)ccc1Cl)c1ccccc1	5	11	-11	-5	0	-3%
CC(C)n1ncc2c(C(=O)O)cc(C3CC3)nc21	5	15	-15	-7	0	x
COc1ccccc1C(=O)NCCn1cc(SCC(=O)Nc2nnc(C)s2)c2ccccc21	x	-44	44	x	0	0%
CCC(=O)Nc1ccc2c(c1)OC[C@H](C)N(C(=O)Cc1ccccn1)C[C@H](C)[C@@H](OC)CN(C)C2=O	-4	x	x	x	x	x
O=C(Cc1cccnc1)N1CC[C@H]2[C@H](CO)Nc3ccc(C#Cc4cccc(F)c4)cc3[C@H]21	4	x	x	x	x	x
CC(C)[C@H](NC(=O)c1ccco1)C(=O)OCC(=O)c1ccc2c(c1)NC(=O)CO2	14	20	-20	-4	0	-5%
COc1ccc(C)cc1N(CC(=O)NC1CCCC1)C(=O)Cn1nnc(-c2ccc(C)o2)n1	0	-77	76*	-5	x	-2%
